Data as given in ChEMBL document CHEMBL1154048, “Design, synthesis and pharmacological evaluation of new 1-[3-(4-arylpiperazin-1-yl)-2-hydroxy-propyl]-3,3-diphenylpyrrolidin-2-one derivatives with antiarrhythmic, antihypertensive, and alpha-adrenolytic activity” (Eur J Med Chem, 2009).

Experiments:
[1] = system: Rattus norvegicus; assay: Hypotensive activity in normotensive Wistar rat assessed as systolic blood pressure at 2.5 mg/kg, iv after 5 mins (Rvb=125.6 +/- 7.6 mmHg); format: functional, Artery
[2] = system: Rattus norvegicus; assay: Hypotensive activity in normotensive Wistar rat assessed as systolic blood pressure at 2.5 mg/kg, iv after 10 mins (Rvb=125.6 +/- 7.6 mmHg); format: functional, Artery
[3] = system: Rattus norvegicus; assay: Hypotensive activity in normotensive Wistar rat assessed as diastolic blood pressure at 2.5 mg/kg, iv after 20 mins (Rvb=107.2 +/- 7.3 mmHg); format: functional, Artery
[4] = system: Rattus norvegicus; assay: Hypotensive activity in normotensive Wistar rat assessed as diastolic blood pressure at 2.5 mg/kg, iv after 30 mins (Rvb=107.2 +/- 7.3 mmHg); format: functional, Artery
[5] = system: Rattus norvegicus; assay: Hypotensive activity in normotensive Wistar rat assessed as systolic blood pressure at 5 mg/kg, iv after 10 mins (Rvb=140.5 +/- 1.1 mmHg); format: functional, Artery
[6] = system: Rattus norvegicus; assay: Hypotensive activity in normotensive Wistar rat assessed as systolic blood pressure at 5 mg/kg, iv after 20 mins (Rvb=140.5 +/- 1.1 mmHg); format: functional, Artery
[7] = system: Rattus norvegicus; assay: Hypotensive activity in normotensive Wistar rat assessed as systolic blood pressure at 5 mg/kg, iv after 30 mins (Rvb=140.5 +/- 1.1 mmHg); format: functional, Artery
[8] = system: Rattus norvegicus; assay: Hypotensive activity in normotensive Wistar rat assessed as systolic blood pressure at 5 mg/kg, iv after 60 mins (Rvb=140.5 +/- 1.1 mmHg); format: functional, Artery
[9] = system: Rattus norvegicus; assay: Hypotensive activity in normotensive Wistar rat assessed as systolic blood pressure at 5 mg/kg, iv after 20 mins (Rvb=139 +/- 0.6 mmHg); format: functional, Artery
[10] = system: Rattus norvegicus; assay: Hypotensive activity in normotensive Wistar rat assessed as systolic blood pressure at 5 mg/kg, iv after 30 mins (Rvb=139 +/- 0.6 mmHg); format: functional, Artery
[11] = system: Rattus norvegicus; assay: Hypotensive activity in normotensive Wistar rat assessed as systolic blood pressure at 5 mg/kg, iv after 60 mins (Rvb=139 +/- 0.6 mmHg); format: functional, Artery
[12] = system: Rattus norvegicus; assay: Hypotensive activity in normotensive Wistar rat assessed as diastolic blood pressure at 5 mg/kg, iv after 5 mins (Rvb=120 +/- 1.7 mmHg); format: functional, Artery
[13] = system: Rattus norvegicus; assay: Hypotensive activity in normotensive Wistar rat assessed as diastolic blood pressure at 5 mg/kg, iv after 10 mins (Rvb=120 +/- 1.7 mmHg); format: functional, Artery
[14] = system: Rattus norvegicus; assay: Hypotensive activity in normotensive Wistar rat assessed as systolic blood pressure at 5 mg/kg, iv after 10 mins (Rvb=141.3 +/- 6.4 mmHg); format: functional, Artery
[15] = system: Rattus norvegicus; assay: Hypotensive activity in normotensive Wistar rat assessed as systolic blood pressure at 5 mg/kg, iv after 20 mins (Rvb=141.3 +/- 6.4 mmHg); format: functional, Artery
[16] = system: Rattus norvegicus; assay: Hypotensive activity in normotensive Wistar rat assessed as systolic blood pressure at 5 mg/kg, iv after 60 mins (Rvb=141.3 +/- 6.4 mmHg); format: functional, Artery
[17] = system: Rattus norvegicus; assay: Hypotensive activity in normotensive Wistar rat assessed as diastolic blood pressure at 5 mg/kg, iv after 5 mins (Rvb=126 +/- 4.6 mmHg); format: functional, Artery
[18] = system: Rattus norvegicus; assay: Hypotensive activity in normotensive Wistar rat assessed as diastolic blood pressure at 5 mg/kg, iv after 10 mins (Rvb=126 +/- 4.6 mmHg); format: functional, Artery
[19] = system: Rattus norvegicus; assay: Hypotensive activity in normotensive Wistar rat assessed as diastolic blood pressure at 5 mg/kg, iv after 30 mins (Rvb=126 +/- 4.6 mmHg); format: functional, Artery
[20] = system: Rattus norvegicus; assay: Hypotensive activity in normotensive Wistar rat assessed as diastolic blood pressure at 5 mg/kg, iv after 60 mins (Rvb=126 +/- 4.6 mmHg); format: functional, Artery
[21] = organism: Rattus norvegicus; assay: Selectivity for rat cerebral cortex alpha1 adrenergic receptor over rat cerebral cortex alpha2 adrenergic receptor; format: tissue-based
Outline: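 Rat cerebral cortex membranes were prepared in 50 mM Tris–HCl pH 7.6, homogenized and spun twice at 20 000 g. Competition was against [3H]prazosin 0.2 nM (α1) or [3H]clonidine 2 nM (α2), with 7–8 concentrations from 10^-11 to 10^-4 M. Nonspecific binding was defined with phentolamine for the prazosin assay. After filtration, binding was read by scintillation counting in duplicate. Ki was calculated by Cheng–Prusoff, and selectivity was compared from the α1 and α2 Ki values.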

[22] = Selectivity ratio of Kb for alpha1B adrenoceptor in guinea pig spleen to Kb for Alpha-1D adrenoceptor in Wistar rat thoracic aorta; format: tissue-based
Outline: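 Isolated-tissue antagonism assays were run in guinea-pig spleen (α1B) and in endothelium-denuded ~4 mm thoracic aortic rings from male Wistar rats weighing 200–350 g (α1D). Aortic rings sat in Krebs–Henseleit at 37 °C, pH 7.4, gassed with O2/CO2 19:1, at 2 g tension. Two cumulative noradrenaline curves were run 60 min apart, with 30 min antagonist incubation and continuous propranolol. Schild pA2 was taken as pKB, n ≥ 5.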

[23] = system: Rattus norvegicus; assay: Hypotensive activity in normotensive Wistar rat assessed as systolic blood pressure at 5 mg/kg, iv after 5 mins (Rvb=142.5 +/- 3.6 mmHg); format: functional, Artery
[24] = system: Rattus norvegicus; assay: Hypotensive activity in normotensive Wistar rat assessed as systolic blood pressure at 5 mg/kg, iv after 20 mins (Rvb=142.5 +/- 3.6 mmHg); format: functional, Artery
[25] = system: Rattus norvegicus; assay: Hypotensive activity in normotensive Wistar rat assessed as systolic blood pressure at 5 mg/kg, iv after 30 mins (Rvb=142.5 +/- 3.6 mmHg); format: functional, Artery
[26] = system: Rattus norvegicus; assay: Hypotensive activity in normotensive Wistar rat assessed as systolic blood pressure at 5 mg/kg, iv after 60 mins (Rvb=142.5 +/- 3.6 mmHg); format: functional, Artery
[27] = system: Rattus norvegicus; assay: Hypotensive activity in normotensive Wistar rat assessed as diastolic blood pressure at 5 mg/kg, iv after 5 mins (Rvb=127 +/- 8.1 mmHg); format: functional, Artery
[28] = system: Rattus norvegicus; assay: Hypotensive activity in normotensive Wistar rat assessed as diastolic blood pressure at 5 mg/kg, iv after 10 mins (Rvb=127 +/- 8.1 mmHg); format: functional, Artery
[29] = system: Rattus norvegicus; assay: Hypotensive activity in normotensive Wistar rat assessed as diastolic blood pressure at 5 mg/kg, iv after 20 mins (Rvb=127 +/- 8.1 mmHg); format: functional, Artery
[30] = system: Rattus norvegicus; assay: Hypotensive activity in normotensive Wistar rat assessed as systolic blood pressure at 5 mg/kg, iv after 10 mins (Rvb=138 +/- 0.9 mmHg); format: functional, Artery
[31] = system: Rattus norvegicus; assay: Hypotensive activity in normotensive Wistar rat assessed as systolic blood pressure at 5 mg/kg, iv after 30 mins (Rvb=138 +/- 0.9 mmHg); format: functional, Artery
[32] = system: Rattus norvegicus; assay: Hypotensive activity in normotensive Wistar rat assessed as diastolic blood pressure at 5 mg/kg, iv after 20 mins (Rvb=119 +/- 1.2 mmHg); format: functional, Artery
[33] = system: Rattus norvegicus; assay: Hypotensive activity in normotensive Wistar rat assessed as diastolic blood pressure at 5 mg/kg, iv after 30 mins (Rvb=119 +/- 1.2 mmHg); format: functional, Artery
[34] = system: Rattus norvegicus; assay: Hypotensive activity in normotensive Wistar rat assessed as diastolic blood pressure at 5 mg/kg, iv after 60 mins (Rvb=119 +/- 1.2 mmHg); format: functional, Artery

`COc1ccc(N2CCN(CC(O)CN3CCC(c4ccccc4)(c4ccccc4)C3=O)CC2)cc1.Cl.Cl` (centres undefined) showed an Activity [1] of 126.6 mmHg, an Activity [2] of 115.2 mmHg and an Activity [3] of 89.8 mmHg. The Activity [4] was 88.2 mmHg.

Work on `Cl.Cl.O=C1N(CC(O)CN2CCN(c3ccccc3)CC2)CCC1(c1ccccc1)c1ccccc1` (centres undefined) yielded an Activity [5] of 134.5 mmHg, an Activity [6] of 135.5 mmHg and an Activity [7] of 129 mmHg. The Activity [8] was 126.5 mmHg.

In the case of `COc1ccccc1N1CCN(CC(O)CN2CCC(c3ccccc3)(c3ccccc3)C2=O)CC1.Cl.Cl` (centres undefined), the Activity [9] is reported as 118 mmHg, the Activity [10] is reported as 116 mmHg and the Activity [11] is reported as 112 mmHg. The Activity [12] was 109 mmHg and the Activity [13] was 107.5 mmHg.

In the case of `Cc1ccccc1N1CCN(CC(O)CN2CCC(c3ccccc3)(c3ccccc3)C2=O)CC1.Cl.Cl` (centres undefined), the Activity [14] is reported as 133.7 mmHg, the Activity [15] is reported as 136.3 mmHg and the Activity [16] is reported as 116 mmHg. For the same compound, the Activity [17] was 116.7 mmHg, the Activity [18] was 118 mmHg and the Activity [19] was 117.7 mmHg. The Activity [20] was 99 mmHg.

`CCOc1ccccc1N1CCN(CC(O)CN2CCC(c3ccccc3)(c3ccccc3)C2=O)CC1.Cl.Cl` (centres undefined) gave a Selectivity ratio [21] of 10, a Ratio [22] of 5.2 and an Activity [23] of 130 mmHg. It also gave an Activity [24] of 111 mmHg, an Activity [25] of 113.5 mmHg and an Activity [26] of 114 mmHg. The Activity [27] was 117 mmHg, the Activity [28] was 105 mmHg and the Activity [29] was 98 mmHg.

Work on `Cl.Cl.O=C1N(CC(O)CN2CCN(c3ccccc3C(F)(F)F)CC2)CCC1(c1ccccc1)c1ccccc1` (centres undefined) yielded an Activity [30] of 122 mmHg, an Activity [31] of 116 mmHg and an Activity [32] of 104 mmHg. For the same compound, the Activity [33] was 103 mmHg and the Activity [34] was 100 mmHg.
